Measurements: ChEMBL document CHEMBL1240409, “Design, synthesis and evaluation of (E)-alpha-benzylthio chalcones as novel inhibitors of BCR-ABL kinase” (Bioorg Med Chem, 2010)

Tests used:
DU-145 = assay: Growth inhibition of human DU145 cells after 96 hrs by trypan blue exclusion assay; type: functional; conditions: DU-145, 96 h
K562 = assay: Growth inhibition of human K562 cells expressing p210Bcr/Abl after 96 hrs by trypan blue exclusion assay; type: functional, cell-based; conditions: K562, 96 h
Method in brief: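 K562 cells were kept in RPMI with 10% FBS and penicillin–streptomycin at 37 °C under 5% CO2. Cells were seeded at 1 × 10^5 cells/mL with a range of compound concentrations, using DMSO as the negative control. After 96 h, viability was counted by Trypan blue exclusion and expressed as percent of DMSO control to derive GI50.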

| SMILES | GI50 (DU-145) [µM] | GI50 (K562) [µM] |
| --- | --- | --- |
| Cc1ccc(S(=O)(=O)/C(=C/c2cc(C)ccc2C)C(=O)c2ccc(Cl)cc2)cc1 | 1 | 1 |
| O=C(C(=Cc1ccc(Br)cc1)S(=O)(=O)Cc1ccc(I)cc1)c1ccc(I)cc1 | 20 | 20 |
| O=C(/C(=C\c1ccccc1OCc1ccccc1)Sc1ccc(Br)cc1)c1ccc(Cl)cc1 | 10 | 10 |
| Cc1ccc(S/C(=C/c2c(F)c(F)c(F)c(F)c2F)C(=O)c2ccc(Cl)cc2)cc1 | 25 | 25 |
| COc1ccc(S(=O)(=O)/C(=C/c2ccccc2OCc2ccccc2)C(=O)c2ccc(Cl)cc2)cc1 | 1 | 1 |
| O=C(/C(=C\c1ccc(Cl)cc1Cl)S(=O)(=O)c1ccc(Br)cc1)c1ccc(Br)cc1 | 10 | 1 |
| O=C(/C(=C\c1c(O)cc(O)cc1O)Sc1ccccc1Br)c1ccc(Cl)cc1 | > 100 | > 100 |
| O=C(/C(=C\c1c[nH]c2ccc(Cl)cc12)SCc1ccc(F)cc1)c1ccc(Br)cc1 | 1 | 1 |
| COc1ccc(C(=O)/C(=C\c2ccc(OC)c(O)c2)Sc2ccc(F)cc2)cc1 | 1 | 1 |
| O=C(/C(=C\c1cc(Cl)cc(Cl)c1Cl)Sc1ccccc1Br)c1ccc(Cl)cc1 | 25 | 50 |
| COc1ccsc1/C=C(\C(=O)c1ccc(Br)cc1)S(=O)(=O)Cc1ccc(Cl)cc1 | 50 | 25 |
| CSc1ccc(/C=C(\C(=O)c2ccc(Cl)cc2)S(=O)(=O)Cc2ccc(Cl)cc2)cc1 | 10 | 1 |
| CN(C)c1ccc(/C=C(/SCc2ccc(Cl)cc2)C(=O)c2ccc(Cl)cc2)cc1 | > 100 | 10 |
| O=C(/C(=C\c1ccc(OC(F)(F)F)cc1)Sc1ccc(Br)cc1)c1ccc(Br)cc1 | 10 | 1 |
| COc1ccc2[nH]cc(/C=C(/Sc3ccc(Br)cc3)C(=O)c3ccc(Br)cc3)c2c1 | 10 | 10 |
| O=C(/C(=C\c1ccc(O)cc1)SCc1ccc(F)cc1)c1ccc(Br)cc1 | 10 | 1 |
| O=C(/C(=C\c1ccc(Br)cc1)S(=O)(=O)c1ccc(Br)cc1)c1ccccc1O | > 100 | 10 |
| O=C(/C(=C\c1ccc(F)cc1C(F)(F)F)S(=O)(=O)Cc1ccc(Cl)c(Cl)c1)c1ccc(Cl)cc1 | 1 | 1 |
| O=C(/C(=C\c1ccc[nH]1)SCc1ccc(Cl)cc1)c1ccc(Cl)cc1 | 10 | 10 |
| O=C(/C(=C\c1c(O)cc(O)cc1O)SCc1ccc(Cl)c(Cl)c1)c1ccc(Cl)cc1 | 25 | 25 |
| COc1cc(OC)c(/C=C(/SCc2ccc(F)cc2)C(=O)c2ccc(Cl)cc2)c(OC)c1 | 10 | 10 |
| Cc1ccc(CS(=O)(=O)/C(=C/c2sccc2C)C(=O)c2ccc(Cl)cc2)cc1 | 25 | 25 |
| Cc1ccc(S/C(=C/c2ccc(Br)cc2)C(=O)c2ccc(Cl)cc2)cc1 | 25 | 50 |
| CN(C)c1ccc(/C=C(/SCc2ccccc2Cl)C(=O)c2ccc(Cl)cc2)cc1 | > 100 | 50 |
| O=C(O)c1ccc(C(=O)/C(=C\c2ccc(Br)cc2)SCc2ccc(F)cc2)cc1 | > 100 | > 100 |
| O=C(/C(=C\c1cc(I)c(O)c(I)c1)SCc1ccc(Br)cc1)c1ccc(Br)cc1 | 1 | 1 |
| O=C(/C(=C\c1ccc(Oc2ccccc2)cc1)Sc1ccc(Br)cc1)c1ccc(Br)cc1 | 50 | 50 |
| COc1cc(OC)c(/C=C(/SCc2ccc(Cl)cc2)C(=O)c2ccc([N+](=O)[O-])cc2)c(OC)c1 | > 100 | 50 |
| Cc1ccc(S/C(=C/c2ccc(C)s2)C(=O)c2ccc(Br)cc2)cc1 | > 100 | 50 |

Results, then the molecule that gave them:

| GI50 (DU-145) [µM] | GI50 (K562) [µM] | SMILES |
| --- | --- | --- |
| 1 | 1 | COc1ccc(C(=O)/C(=C\c2ccc(Br)cc2)S(=O)(=O)c2ccc(F)cc2)cc1 |
| 10 | 10 | O=C(/C(=C\c1ccccc1OCc1ccccc1)SCc1ccc(Cl)c(Cl)c1)c1ccc(Cl)cc1 |
| 1 | 1 | Cc1ccsc1/C=C(\C(=O)c1ccc([N+](=O)[O-])cc1)S(=O)(=O)Cc1ccc(Cl)cc1 |
| 1 | 1 | O=C(/C(=C\c1ccc(O)c([N+](=O)[O-])c1)Sc1ccc(Br)cc1)c1ccc(Br)cc1 |
| 25 | 25 | O=C(/C(=C\c1ccc(O)c([N+](=O)[O-])c1)S(=O)(=O)c1ccc(I)cc1)c1ccc(Br)cc1 |
| 50 | 1 | CCOc1ccc(/C=C(/Sc2ccccc2Cl)C(=O)c2ccc(Cl)cc2)cc1OC |
| 10 | 10 | COc1ccc(OC)c(/C=C(/SCc2ccc(Cl)c(Cl)c2)C(=O)c2ccc(Cl)cc2)c1 |
| 1 | 1 | COc1ccccc1/C=C(\C(=O)c1ccc(Cl)cc1)S(=O)(=O)c1ccc(C)cc1 |
| > 100 | > 100 | Cc1ccc(S/C(=C/c2c(O)cc(O)cc2O)C(=O)c2ccc(Cl)cc2)cc1 |
| 10 | 25 | Cc1ccc(S/C(=C/c2ccc(O)c([N+](=O)[O-])c2)C(=O)c2ccc(Cl)cc2)cc1 |
| > 100 | 50 | O=C(/C(=C\c1ccc(-c2ccccc2)s1)SCc1ccc(F)cc1)c1ccc(Br)cc1 |
| 50 | 50 | Cc1ccc(S/C(=C/c2sccc2C)C(=O)c2ccc(Cl)cc2)cc1 |
| 25 | 25 | COc1ccccc1/C=C(\C(=O)c1ccc(Cl)cc1)S(=O)(=O)Cc1ccc(Cl)cc1 |
| 10 | 10 | CCOc1cc(/C=C(\C(=O)c2ccc(Cl)cc2)S(=O)(=O)Cc2ccc(Cl)cc2)ccc1O |
| 25 | 25 | Cc1ccc(CS(=O)(=O)/C(=C/c2ccc(C)s2)C(=O)c2ccc(Cl)cc2)cc1 |
| 10 | 10 | Cc1cc(C)cc(/C=C(\C(=O)c2ccc(Cl)cc2)S(=O)(=O)c2ccc(Br)cc2)c1 |
| > 100 | > 100 | COc1cc(OC)c(/C=C(\C(=O)c2ccc(Br)cc2)S(=O)(=O)c2ccc(C)cc2)c(OC)c1 |
| 1 | 1 | Cc1ccc(CS(=O)(=O)/C(=C/c2cccc(Cl)c2Cl)C(=O)c2ccc(Cl)cc2)cc1 |
| 1 | 1 | O=C(/C(=C\c1ccc(Oc2ccccc2)cc1)SCc1ccccc1Cl)c1ccc(Cl)cc1 |
| 50 | 50 | CN(C)c1ccc(/C=C(\C(=O)c2ccc(Br)cc2)S(=O)(=O)Cc2ccc(F)cc2)cc1 |
| 10 | 10 | Cc1ccc(CS/C(=C/c2ccccc2Br)C(=O)c2ccc(Cl)cc2)cc1 |
| 10 | 1 | COc1ccccc1/C=C(/SCc1ccc(F)cc1)C(=O)c1ccc(Cl)cc1 |
| 10 | 1 | O=C(/C(=C\c1ccc(Cl)cc1)SCc1ccc(F)cc1)c1ccc(Cl)cc1 |
| 10 | 1 | Cc1ccsc1/C=C(\C(=O)c1ccc(Cl)cc1)S(=O)(=O)Cc1ccc(F)cc1 |
| 10 | 1 | CCOc1cc(/C=C(\SCc2ccc(Cl)cc2Cl)C(=O)c2ccc(Cl)cc2)ccc1O |
| 50 | > 100 | CN(C)c1ccc(/C=C(/SCc2ccc(Cl)cc2Cl)C(=O)c2ccc(Cl)cc2)cc1 |
| 50 | 50 | Cc1ccsc1/C=C(/SCc1ccc(Cl)cc1)C(=O)c1ccc(Cl)cc1 |
